Assay results: ChEMBL document CHEMBL5036380, “New Highly Potent NLRP3 Inhibitors: Furanochalcone Velutone F Analogues” (ACS Med Chem Lett, 2022)
Active and inactive are the calls of the source. No cut-off for these calls is given here.

How the values were obtained:
THP-1 [1] = assay: Antiinflammatory activity in human THP-1 cells assessed as blockade of caspase 1 p20 in LPS stimulation followed by pretreatment for 40 min before induced with nigericin for 40 min measured by western blot analysis; assay type: functional, cell-based; details: time 80.0 min
How it was run: (§1)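 PMA-differentiated THP-1 cells were primed with LPS, exposed to graded compound doses for 40 min, then given nigericin for 40 min. Supernatants were immunoblotted for IL-1β and caspase-1. Cell extracts were immunoblotted for NLRP3, pro-IL-1β and pro-caspase-1.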

[2] = target: NACHT, LRR and PYD domains-containing protein 3 (Homo sapiens) (UniProt Q96P20); assay: Inhibition of NLRP3 inflammasome activation in LPS/nigericin-treated human THP-1 cells assessed as blockade of […] caspase 1 p20 in LPS stimulation followed by pretreatment for 40 min before induced with nigericin for 40 min measured by western blot analysis; assay type: cell-based; details: time 80.0 min; how it was run: as §1
Sequence of NACHT, LRR and PYD domains-containing protein 3 (Homo sapiens) (Q96P20 whole entry, the tested form may be a part): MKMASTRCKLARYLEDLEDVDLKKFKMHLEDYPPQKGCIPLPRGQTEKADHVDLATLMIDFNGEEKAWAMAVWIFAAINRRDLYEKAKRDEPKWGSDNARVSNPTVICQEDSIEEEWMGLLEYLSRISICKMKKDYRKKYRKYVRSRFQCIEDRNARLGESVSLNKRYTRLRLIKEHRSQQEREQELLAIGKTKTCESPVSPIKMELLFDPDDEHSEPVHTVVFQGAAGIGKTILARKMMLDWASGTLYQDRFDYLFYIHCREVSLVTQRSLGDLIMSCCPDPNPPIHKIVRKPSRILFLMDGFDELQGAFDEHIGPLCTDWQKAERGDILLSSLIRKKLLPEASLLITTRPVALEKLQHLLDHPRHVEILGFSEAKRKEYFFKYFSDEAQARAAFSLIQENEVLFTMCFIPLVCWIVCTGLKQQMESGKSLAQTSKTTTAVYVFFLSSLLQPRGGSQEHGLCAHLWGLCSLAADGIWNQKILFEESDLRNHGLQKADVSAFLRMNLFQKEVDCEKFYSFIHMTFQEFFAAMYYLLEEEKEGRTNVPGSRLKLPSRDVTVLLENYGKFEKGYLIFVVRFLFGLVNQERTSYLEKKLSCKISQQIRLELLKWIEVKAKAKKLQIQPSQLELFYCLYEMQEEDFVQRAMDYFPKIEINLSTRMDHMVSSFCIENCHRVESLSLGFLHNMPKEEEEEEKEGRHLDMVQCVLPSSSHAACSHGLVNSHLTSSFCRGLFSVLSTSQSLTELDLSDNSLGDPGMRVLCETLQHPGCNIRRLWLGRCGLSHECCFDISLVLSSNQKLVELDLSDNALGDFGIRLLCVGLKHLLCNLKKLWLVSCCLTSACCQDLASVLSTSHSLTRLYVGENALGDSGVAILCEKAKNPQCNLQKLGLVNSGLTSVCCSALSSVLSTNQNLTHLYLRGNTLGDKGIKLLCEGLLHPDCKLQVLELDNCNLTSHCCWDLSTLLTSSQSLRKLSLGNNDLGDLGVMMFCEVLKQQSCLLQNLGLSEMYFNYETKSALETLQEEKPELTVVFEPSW

[3] = target: NACHT, LRR and PYD domains-containing protein 3 (Homo sapiens) (UniProt Q96P20); assay: Inhibition of NLRP3 inflammasome activation in LPS/nigericin-treated human THP-1 cells assessed as LPS-induced IL-1beta secretion in LPS stimulation followed by pretreatment for 40 min before induced with nigericin for 40 min measured by western blot analysis; assay type: cell-based; details: time 80.0 min; how it was run: as §1
[4] = target: NLR family CARD domain-containing protein 4 (Homo sapiens) (UniProt Q9NPP4); assay: Inhibition of NLRC4 inflammasome activation in LPS-induced human THP-1 cells at 1 uM for 40 mins followed by flagellin stimulation for 6 h by ELISA; assay type: cell-based; details: time 400.0 min
Sequence of NLR family CARD domain-containing protein 4 (Homo sapiens) (Q9NPP4 whole entry, the tested form may be a part): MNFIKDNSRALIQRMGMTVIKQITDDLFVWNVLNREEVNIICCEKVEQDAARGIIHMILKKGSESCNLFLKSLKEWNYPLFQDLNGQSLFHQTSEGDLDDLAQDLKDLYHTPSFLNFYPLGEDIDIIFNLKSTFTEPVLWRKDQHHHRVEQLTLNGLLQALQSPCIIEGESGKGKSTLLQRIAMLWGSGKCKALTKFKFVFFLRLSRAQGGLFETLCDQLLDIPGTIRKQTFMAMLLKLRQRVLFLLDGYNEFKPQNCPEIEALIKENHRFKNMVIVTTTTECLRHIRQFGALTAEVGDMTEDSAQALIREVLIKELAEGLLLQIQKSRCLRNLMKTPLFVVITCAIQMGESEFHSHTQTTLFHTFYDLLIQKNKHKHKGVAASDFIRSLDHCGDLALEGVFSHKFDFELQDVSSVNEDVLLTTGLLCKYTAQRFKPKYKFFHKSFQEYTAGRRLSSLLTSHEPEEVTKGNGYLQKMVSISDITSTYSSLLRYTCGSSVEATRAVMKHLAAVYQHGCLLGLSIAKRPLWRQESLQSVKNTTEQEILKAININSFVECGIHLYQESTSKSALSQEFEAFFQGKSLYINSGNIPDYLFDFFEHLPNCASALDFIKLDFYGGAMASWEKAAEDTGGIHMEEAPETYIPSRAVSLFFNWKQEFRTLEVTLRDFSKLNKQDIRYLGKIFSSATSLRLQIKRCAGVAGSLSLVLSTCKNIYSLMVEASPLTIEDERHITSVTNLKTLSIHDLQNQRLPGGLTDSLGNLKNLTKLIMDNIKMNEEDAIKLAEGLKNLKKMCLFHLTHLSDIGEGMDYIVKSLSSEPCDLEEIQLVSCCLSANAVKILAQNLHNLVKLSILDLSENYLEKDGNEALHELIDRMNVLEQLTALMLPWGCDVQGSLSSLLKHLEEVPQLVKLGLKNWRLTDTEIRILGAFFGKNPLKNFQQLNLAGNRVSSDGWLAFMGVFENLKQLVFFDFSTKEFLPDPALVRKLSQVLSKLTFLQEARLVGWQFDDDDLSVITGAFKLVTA

THP-1 [5] = assay: Effect on IL-1beta expression in LPS-stimulated human THP-1 cells at 1 uM preincubated for 40 mins followed by LPS stimulation and measured after 3 hrs by Western blot analysis; assay type: functional, cell-based; details: time 220.0 min
How it was run: (§2)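 THP-1 cells were given compound for 40 min, then primed with LPS for 3 h. Medium supernatant was analysed for TNF-α. Cell extracts were immunoblotted for pro-IL-1β and NLRP3.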

THP-1 [6] = assay: Effect on TNFalpha expression in LPS-stimulated human THP-1 cells at 1 uM preincubated for 40 mins followed by LPS addition and measured after 3 hrs by Western blot analysis; assay type: functional, cell-based; details: time 220.0 min; how it was run: as §2
THP-1 [7] = assay: Effect on IL-1beta expression in LPS-stimulated human THP-1 cells preincubated for 40 mins followed by LPS addition and measured after 3 hrs by Western blot analysis; assay type: functional, cell-based; details: time 220.0 min; how it was run: as §2
[8] = AUC (0 to t) in Sprague-Dawley rat at 30 mg/kg, po measured up to 24 hrs by LC-MS/MS analysis; assay type: ADME, organism-based; design: route oral, dose 30 mg/kg, time <=24; details: in vivo
How it was run: (§3)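 Single doses given intravenously (10 mg/kg) or orally (10, 30, 90 mg/kg); plasma levels quantified by LC/MS/MS at multiple time points. Parameters reported as mean values: AUC0–t, CL, Cmax, T1/2, Tmax, and %F based on AUC.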

[9] = Cmax in Sprague-Dawley rat at 90 mg/kg, po measured up to 24 hrs by LC-MS/MS analysis; assay type: ADME, organism-based; design: route oral, dose 90 mg/kg, time <=24; details: in vivo; how it was run: as §3
[10] = Half life in Sprague-Dawley rat at 10 mg/kg, po measured up to 24 hrs by LC-MS/MS analysis; assay type: ADME, organism-based; details: in vivo; how it was run: as §3
[11] = Half life in Sprague-Dawley rat at 30 mg/kg, po measured up to 24 hrs by LC-MS/MS analysis; assay type: ADME, organism-based; details: in vivo; how it was run: as §3
[12] = Tmax in Sprague-Dawley rat at 10 mg/kg, iv measured up to 24 hrs by LC-MS/MS analysis; assay type: ADME, organism-based; details: in vivo; how it was run: as §3
[13] = Tmax in Sprague-Dawley rat at 10 mg/kg, po measured up to 24 hrs by LC-MS/MS analysis; assay type: ADME, organism-based; details: in vivo; how it was run: as §3
[14] = Oral bioavailability in Sprague-Dawley rat at 10 mg/kg measured up to 24 hrs by LC-MS/MS analysis; assay type: ADME, organism-based; details: in vivo; how it was run: as §3
[15] = Oral bioavailability in Sprague-Dawley rat at 30 mg/kg measured up to 24 hrs by LC-MS/MS analysis; assay type: ADME, organism-based; details: in vivo; how it was run: as §3
Spleen = assay: Downregulation of IL-1beta level in spleen of LPS treated C57BL/6J mouse at 10 mg/kg, iv measured after 6 hrs by ELISA

inhibition [2]: inactive
inhibition [3]: inactive
inhibition [4]: inactive
AUC(0-t) at 24 h [8]: 15.8 ng·h/mL
Cmax [9]: 13.6 ng/mL
half-life [10]: 7.43 h
half-life [11]: 7.92 h
Tmax [12]: 6.6 min
Tmax [13]: 2.11 h
bioavailability [14]: 13.8%
bioavailability [15]: 4.99%
Structure (SMILES): COc1cc(/C=C/C(=O)c2ccc(F)cc2)c(OC)cc1Br
Activity (THP-1 [1]): Dose-Dependent Effect
Activity (THP-1 [5]): inactive
Activity (THP-1 [6]): inactive
Activity (THP-1 [7]): inactive
Activity (Spleen): Active
